Reference: ChEMBL document CHEMBL1138117, “Hybrid antibacterials. DNA polymerase-topoisomerase inhibitors” (J Med Chem, 2006)
In brackets after ≈: the same amount, converted by molar mass.

Assays:
[1] = test system: Mus musculus; assay: Effect on survival of mice after ip infection with Vancomycin resistant Enterococcus faecium VRE 700802 at 100 mg/kg, 15 min post injection; type: functional, Swiss Webster; details: route intraperitoneal
Outline: (§1)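 Male Swiss-Webster mice were infected ip with the organism grown in brain-heart infusion broth at 37 °C to log phase and washed. It was given in 0.5 mL broth with 5% mucin; CFU were estimated from OD600. Groups of 5 or 10 received iv tail-vein doses in DCP vehicle at 5 mL/kg. Survivors were counted at 72 h.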

[2] = test system: Mus musculus; assay: Effect on survival of mice after ip infection with Staphylococcus aureus Smith; type: functional
Outline: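 Male Swiss-Webster mice (20–24 g) were given 10⁸ CFU of log-phase S. aureus Smith ip, grown in LB at 37 °C and washed in cold broth. A single iv tail-vein dose was given in DCP vehicle (10% DMA, 10% Cremophor EL in PBS, pH 9.5; 5 mL/kg) 15 min post-infection. Survival was scored at 72 h and ED50 derived.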

[3] = test system: Enterococcus faecalis; assay: Antibacterial activity against Enterococcus faecalis 29212; type: functional
[4] = test system: Mus musculus; assay: Effect on survival of mice after ip infection with Vancomycin resistant Enterococcus faecium VRE 700802 at 75 mg/kg twice at 15 and 135 min post injection; type: functional, Swiss Webster; details: route intraperitoneal
[5] = test system: Enterococcus faecium; assay: Antibacterial activity against Enterococcus faecium 19434; type: functional
[6] = test system: Mus musculus; assay: Effect on survival of mice after ip infection with Vancomycin resistant Enterococcus faecium VRE 700802 at 50 mg/kg twice at 15 and 135 min post injection; type: functional, Swiss Webster; outline: as §1
[7] = test system: Mus musculus; assay: Effect on survival of mice infected with methicillin resistant Staphylococcus aureus 1094 at 50 mg/kg twice at 15 and 135 min post injection; type: functional, Swiss Webster
Outline: (§2)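 Male Swiss-Webster mice were infected ip with 1×10⁷ CFU of log-phase MRSA 1094, grown in brain-heart infusion broth and given in 0.5 mL broth with 5% mucin. Doses in DCP vehicle were given iv by tail vein at 5 mL/kg. Survivors per treated group were counted at 72 h post-infection.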

[8] = test system: Mus musculus; assay: Effect on survival of mice after ip infection with Vancomycin resistant Enterococcus faecium VRE 700802 at 75 mg/kg twice at 15 and 195 min post injection; type: functional, Swiss Webster; details: route intraperitoneal; outline: as §1
[9] = test system: Mus musculus; assay: Effect on survival of mice infected with Enterococcus faecalis 29212 at 75 mg/kg, 15 min post injection; type: functional, Swiss Webster; outline: as §1
[10] = test system: Mus musculus; assay: Effect on survival of mice infected with methicillin resistant Staphylococcus aureus 1094 at 75 mg/kg twice at 15 and 135 min post injection; type: functional, Swiss Webster; outline: as §2
[11] = test system: Mus musculus; assay: Effect on survival of mice infected with methicillin resistant Staphylococcus aureus 1094 at 25 mg/kg twice at 15 and 135 min post injection; type: functional, Swiss Webster; outline: as §2
[12] = test system: Mus musculus; assay: Effect on survival of mice infected with Enterococcus faecalis 29212 at 25 mg/kg twice at 15 and 135 min post injection; type: functional, Swiss Webster; outline: as §1
[13] = test system: Staphylococcus aureus; assay: Antibacterial activity against methicillin resistant Staphylococcus aureus MRSA 1094; type: functional
[14] = test system: Enterococcus faecium; assay: Antibacterial activity against Vancomycin resistant Enterococcus faecium VRE 700802; type: functional
[15] = test system: Escherichia coli; assay: Antibacterial activity against Escherichia coli J53; type: functional
[16] = test system: Mus musculus; assay: Effect on survival of mice infected with Enterococcus faecalis 29212 at 50 mg/kg twice at 15 and 135 min post injection; type: functional, Swiss Webster; outline: as §1
[17] = test system: Mus musculus; assay: Effect on survival of mice infected with Enterococcus faecalis 29212 at 25 mg/kg, 15 min post injection; type: functional, Swiss Webster; outline: as §1
[18] = test system: Mus musculus; assay: Effect on survival of mice infected with Enterococcus faecalis 29212 at 50 mg/kg, 15 min post injection; type: functional, Swiss Webster; outline: as §1
[19] = test system: Mus musculus; assay: Effect on survival of mice after ip infection with Vancomycin resistant Enterococcus faecium VRE 700802 at 50 mg/kg twice at 15 and 195 min post injection; type: functional, Swiss Webster; details: route intraperitoneal
[20] = test system: DNA gyrase (Bacillus subtilis); assay: Inhibition of Bacillus subtilis gyrase activity

`CCc1cc(Nc2cc(=O)n(CCCCN3CCN(c4c(F)cc5c(=O)c(C(=O)O)cn(C6CC6)c5c4F)CC3C)c(=O)[nH]2)ccc1C` (stereo not given) showed an Activity [1] of 10%, an ED50 [2] of 15 mg/kg and an MIC [3] of 1.25 µg/mL (≈ 1.89 µM). For the same molecule, the Activity [4] was 0%, the MIC [5] was 1.25 µg/mL (≈ 1.89 µM) and the Activity [6] was 10%. For the same molecule, the Activity [7] was 0%, the Activity [8] was 45% and the Activity [9] was 80%. The Activity [10] was 55%, the Activity [11] was 5% and the Activity [12] was 40%. It also gave an MIC [13] of 1.25 µg/mL (≈ 1.89 µM), an MIC [14] of 0.625 µg/mL (≈ 0.943 µM) and an MIC [15] of 5 µg/mL (≈ 7.54 µM). For the same molecule, the Activity [16] was 80%, the Activity [17] was 13% and the Activity [18] was 40%. It also gave an Activity [19] of 0% and an IC50 [20] of 21.7 µg/mL (≈ 32.7 µM).
